ChEMBL document CHEMBL1821575, “A novel amino-benzosuberone derivative is a picomolar inhibitor of mammalian aminopeptidase N/CD13” (Bioorg Med Chem, 2011)

Tests used:
[1] = target: Bacterial leucyl aminopeptidase (Vibrio proteolyticus, UniProt Q01693); assay: Inhibition of Aeromonas proteolytica aminopeptidase using L-leucine-p-nitroanilide as substrate after 30 mins by Dixon plot analysis
How it was run: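 Commercial Aeromonas proteolytica aminopeptidase, 2 mUnits per assay in 0.05 M Tris-HCl pH 7.5, 30 °C, started by adding enzyme. L-leucine-p-nitroanilide was set at its Km (0.02 mM). Release of p-nitroanilide was read continuously at 405 nm over 30 min for initial velocities. Ki was taken from Dixon plots, with racemic compounds tested up to their solubility limit.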

Cytosol aminopeptidase = target: T1, Cytosol aminopeptidase (Bos taurus, UniProt P00727); assay: Inhibition of bovine kidney cytosolic leucine aminopeptidase using L-leucine-p-nitroanilide as substrate after 30 mins by Dixon plot analysis
T1 sequence (P00727 whole entry): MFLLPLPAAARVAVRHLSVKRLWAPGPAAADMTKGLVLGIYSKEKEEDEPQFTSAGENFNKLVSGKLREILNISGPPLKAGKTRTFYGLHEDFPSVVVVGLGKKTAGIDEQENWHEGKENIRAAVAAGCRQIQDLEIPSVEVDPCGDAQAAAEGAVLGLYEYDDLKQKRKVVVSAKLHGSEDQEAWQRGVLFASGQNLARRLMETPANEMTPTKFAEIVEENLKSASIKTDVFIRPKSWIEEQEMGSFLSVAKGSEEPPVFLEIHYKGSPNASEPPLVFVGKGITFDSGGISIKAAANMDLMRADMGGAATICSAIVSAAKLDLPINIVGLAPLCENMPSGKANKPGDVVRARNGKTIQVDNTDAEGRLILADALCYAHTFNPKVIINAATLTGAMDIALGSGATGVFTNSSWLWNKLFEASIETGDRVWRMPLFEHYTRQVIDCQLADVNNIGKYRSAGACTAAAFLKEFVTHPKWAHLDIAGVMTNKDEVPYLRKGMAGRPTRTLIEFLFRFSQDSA
How it was run: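 Cytosolic leucine aminopeptidase, purified by a published procedure, 20 Units per assay in 0.1 M Tris-HCl, 0.1 mM ZnCl2, 5 mM MnCl2, 1 M KCl, pH 8.0, at 30 °C. […] Ki came from Dixon plots of racemates.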

Aminopeptidase N = target: T2, Aminopeptidase N (Sus scrofa, UniProt P15145); assay: Inhibition of porcine kidney APN using L-leucine-p-nitroanilide as substrate after 30 mins by Dixon plot analysis
T2 sequence (P15145 whole entry): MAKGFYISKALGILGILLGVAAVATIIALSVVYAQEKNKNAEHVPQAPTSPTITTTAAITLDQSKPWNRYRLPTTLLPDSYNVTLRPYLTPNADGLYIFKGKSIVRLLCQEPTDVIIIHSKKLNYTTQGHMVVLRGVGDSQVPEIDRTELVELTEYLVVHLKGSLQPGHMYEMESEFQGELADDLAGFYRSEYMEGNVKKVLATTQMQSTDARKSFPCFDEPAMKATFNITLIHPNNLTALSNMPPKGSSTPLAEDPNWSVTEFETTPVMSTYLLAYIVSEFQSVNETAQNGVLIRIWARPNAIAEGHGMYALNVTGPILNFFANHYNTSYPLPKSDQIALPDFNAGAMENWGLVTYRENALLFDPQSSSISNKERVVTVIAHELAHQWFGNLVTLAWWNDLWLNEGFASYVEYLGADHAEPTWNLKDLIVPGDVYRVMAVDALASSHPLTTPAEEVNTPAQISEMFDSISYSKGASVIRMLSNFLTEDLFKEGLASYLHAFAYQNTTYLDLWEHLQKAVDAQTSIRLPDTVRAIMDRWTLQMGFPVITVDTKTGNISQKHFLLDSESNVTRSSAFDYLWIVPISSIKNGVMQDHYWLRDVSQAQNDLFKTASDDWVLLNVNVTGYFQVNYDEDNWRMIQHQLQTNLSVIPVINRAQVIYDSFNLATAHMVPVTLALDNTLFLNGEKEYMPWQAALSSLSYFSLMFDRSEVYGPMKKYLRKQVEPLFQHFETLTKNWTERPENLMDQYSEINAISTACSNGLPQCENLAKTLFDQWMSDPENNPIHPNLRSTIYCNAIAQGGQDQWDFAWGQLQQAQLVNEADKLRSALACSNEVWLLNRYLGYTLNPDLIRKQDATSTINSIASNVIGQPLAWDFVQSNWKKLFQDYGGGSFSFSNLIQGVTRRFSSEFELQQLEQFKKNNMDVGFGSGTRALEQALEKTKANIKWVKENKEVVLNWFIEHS

Chain of Bacterial leucyl aminopeptidase (Q01693 whole entry): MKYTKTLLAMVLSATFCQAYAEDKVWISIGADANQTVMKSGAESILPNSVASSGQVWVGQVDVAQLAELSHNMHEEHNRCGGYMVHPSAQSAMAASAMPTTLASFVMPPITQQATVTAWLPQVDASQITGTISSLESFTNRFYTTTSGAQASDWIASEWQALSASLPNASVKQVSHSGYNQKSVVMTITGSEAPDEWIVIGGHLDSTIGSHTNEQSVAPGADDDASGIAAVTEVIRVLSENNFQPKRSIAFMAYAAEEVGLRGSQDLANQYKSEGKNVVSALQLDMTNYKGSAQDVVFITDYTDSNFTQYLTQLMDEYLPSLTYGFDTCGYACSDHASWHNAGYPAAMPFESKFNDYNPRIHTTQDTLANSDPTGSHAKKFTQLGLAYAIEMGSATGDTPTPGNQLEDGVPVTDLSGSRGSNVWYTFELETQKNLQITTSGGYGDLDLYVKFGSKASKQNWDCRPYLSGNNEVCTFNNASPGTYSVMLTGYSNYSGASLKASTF

| SMILES | Ki [1] | Ki (Cytosol aminopeptidase) | Ki (Aminopeptidase N) |
| --- | --- | --- | --- |
| NC1CCc2c(ccc3ccccc23)CC1=O (racemic) | > 100 µM | > 100 µM | 0.04 µM |
| NC1CCc2c(-c3ccccc3)ccc(Br)c2CC1=O (racemic) | > 100 µM | > 100 µM | 0.07 µM |
| NC1CCc2cccc(-c3ccccc3)c2CC1=O (racemic) | 28 µM | > 100 µM |  |
| NC1CCc2c(Br)ccc(-c3ccccc3)c2CC1=O (racemic) | 39 µM | 70 µM |  |
| NC1CCc2c(-c3ccccc3)ccc(-c3ccccc3)c2CC1=O (racemic) | > 100 µM | 50 µM | 0.04 µM |
| NC1CCc2c(cccc2-c2ccccc2)CC1=O (racemic) | > 100 µM | > 100 µM |  |

Further lines, results first:

| Ki [1] | Ki (Cytosol aminopeptidase) | Ki (Aminopeptidase N) | SMILES |
| --- | --- | --- | --- |
| > 100 µM | > 100 µM |  | NC1CCc2c(Br)cccc2CC1=O (racemic) |
| > 100 µM | > 100 µM |  | NC1CCc2c(Cl)cccc2CC1=O (racemic) |
|  | > 100 µM | 0.006 µM | NC1CCc2c(Br)ccc(Br)c2CC1=O (racemic) |
| 900 µM | > 100 µM |  | NC1CCc2ccccc2CC1=O (racemic) |
| 213 µM | > 100 µM |  | NC1CCc2cccc(Br)c2CC1=O (racemic) |
| > 100 µM | > 100 µM | 0.1 µM | NC1CCc2ccc3ccccc3c2CC1=O (racemic) |
